Consider eight molecules from ChEMBL document CHEMBL2321845, “Discovery of 4-Aryl-2-benzoyl-imidazoles as tubulin polymerization inhibitor with potent antiproliferative properties” (J Med Chem, 2013).

A word on the IC50: it is the point on the concentration scale where inhibition reaches its midpoint.

The first assay relates to PPC-1. Put plainly: Cytotoxicity against human PPC1 cells assessed as growth inhibition after 96 hrs by SRB assay. The assay is classed as functional, cell-based. To be noted: PPC-1, 96 h. The method, boiled down: (§1)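 Plated at 1000–5000 cells/well depending on growth rate and treated with graded compound concentrations for 96 h, three to five replicates. Cell number was measured by SRB: 10% TCA fixation, 0.4% SRB staining, absorbance at 540 nm. IC50 relative to untreated control came from a nonlinear regression fit.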
For the molecule `COc1cc(C(=O)c2nc(-c3ccccc3)cn2C(C)C)cc(OC)c1OC`, the IC50 turned out to be 15 nM.

As for `COc1cc(C(=O)c2nc(-c3cc(OC)c(OC)c(OC)c3)c[nH]2)cc(OC)c1OC`, the half-maximal inhibitory concentration (IC50) is more than 50000 nM.

Take `CCc1[nH]c(C(=O)c2cc(OC)c(OC)c(OC)c2)nc1-c1ccccc1`: the half-inhibitory concentration (IC50) is 2080 nM.

In the case of `COc1cc(-c2c[nH]c(C(=O)c3ccc(Br)cc3)n2)cc(OC)c1OC`, the IC50 was determined as 106 nM.

For `Cc1ccc(C(=O)c2nc(-c3ccc(C)cc3)c[nH]2)cc1`, the IC50 came to 2400 nM.

`COc1cc(C(=O)c2nc(-c3ccc(N(C)C)cc3)c[nH]2)cc(OC)c1OC`: the concentration for half-maximal inhibition (IC50) was 120 nM.

As for `COc1cc(C(=O)c2nc(-c3ccc(Cl)cc3)c[nH]2)cc(OC)c1OC`, the half-inhibitory concentration (IC50) was 51 nM.

As to `O=C(c1ccc(Cl)cc1)c1nc(-c2ccc(Cl)cc2)c[nH]1`, the IC50 is more than 50000 nM.

The subject of another assay is MDA-MB-435. Put plainly: Cytotoxicity against human MDA-MB-435 cells assessed as growth inhibition after 48 hrs by SRB assay. The assay is classed as functional, cell-based. The note with it: MDA-MB-435, 48 h. In general terms: Sulforhodamine B stains cellular protein and so reports cell mass.
As for `COc1cc(C(=O)c2nc(-c3ccccc3)cn2C(C)C)cc(OC)c1OC`, the concentration for half-maximal inhibition (IC50) came out at 18 nM.

As for `COc1cc(C(=O)c2nc(-c3cc(OC)c(OC)c(OC)c3)c[nH]2)cc(OC)c1OC`, the half-inhibitory concentration (IC50) is more than 50000 nM.

As to `CCc1[nH]c(C(=O)c2cc(OC)c(OC)c(OC)c2)nc1-c1ccccc1`, the 50% inhibitory concentration (IC50) was 8800 nM.

For `COc1cc(-c2c[nH]c(C(=O)c3ccc(Br)cc3)n2)cc(OC)c1OC`, the half-maximal inhibitory concentration (IC50) came to 186 nM.

In the case of `Cc1ccc(C(=O)c2nc(-c3ccc(C)cc3)c[nH]2)cc1`, the IC50 was found to be 3020 nM.

On to `COc1cc(C(=O)c2nc(-c3ccc(N(C)C)cc3)c[nH]2)cc(OC)c1OC`, for which the IC50 was determined as 200 nM.

As to `COc1cc(C(=O)c2nc(-c3ccc(Cl)cc3)c[nH]2)cc(OC)c1OC`, the concentration for half-maximal inhibition (IC50) worked out at 106 nM.

On to `O=C(c1ccc(Cl)cc1)c1nc(-c2ccc(Cl)cc2)c[nH]1`, for which the IC50 is more than 50000 nM.

Test system in a further assay: not listed separately
Put plainly: Cytotoxicity against human WM164 cells assessed as growth inhibition after 48 hrs by SRB assay. To be noted: WM164, 48 h. The assay is classed as functional, cell-based. The method in brief: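 Melanoma cells from ATCC, grown in DMEM with 10% FBS at 37°C under 5% CO2. Seeded at 1000–5000 cells/well according to growth rate and exposed to a range of compound concentrations for 48 h, in three to five replicates. Cells were fixed with 10% TCA, stained with 0.4% SRB and read at 540 nm. IC50 (50% growth inhibition versus untreated control) was taken from nonlinear regression of % survival against concentration.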
For the molecule `COc1cc(C(=O)c2nc(-c3ccccc3)cn2C(C)C)cc(OC)c1OC`, the concentration for half-maximal inhibition (IC50) worked out at 23 nM.

Consider `COc1cc(C(=O)c2nc(-c3cc(OC)c(OC)c(OC)c3)c[nH]2)cc(OC)c1OC`, for which the IC50 is more than 50000 nM.

As for `CCc1[nH]c(C(=O)c2cc(OC)c(OC)c(OC)c2)nc1-c1ccccc1`, the IC50 was 5510 nM.

Consider `COc1cc(-c2c[nH]c(C(=O)c3ccc(Br)cc3)n2)cc(OC)c1OC`, for which the IC50 was determined as 177 nM.

For the molecule `Cc1ccc(C(=O)c2nc(-c3ccc(C)cc3)c[nH]2)cc1`, the IC50 turned out to be 3690 nM.

For the molecule `COc1cc(C(=O)c2nc(-c3ccc(N(C)C)cc3)c[nH]2)cc(OC)c1OC`, the concentration for half-maximal inhibition (IC50) amounted to 129 nM.

Consider `COc1cc(C(=O)c2nc(-c3ccc(Cl)cc3)c[nH]2)cc(OC)c1OC`, for which the IC50 is 63 nM.

Regarding `O=C(c1ccc(Cl)cc1)c1nc(-c2ccc(Cl)cc2)c[nH]1`, the IC50 was more than 50000 nM.

The next assay relates to DU-145. Put plainly: Cytotoxicity against human DU145 cells assessed as growth inhibition after 96 hrs by SRB assay. The assay is classed as functional, cell-based. To be noted: Homo sapiens, DU-145, 96 h.
Regarding `COc1cc(C(=O)c2nc(-c3ccccc3)cn2C(C)C)cc(OC)c1OC`, the IC50 was 114 nM.

With `COc1cc(C(=O)c2nc(-c3cc(OC)c(OC)c(OC)c3)c[nH]2)cc(OC)c1OC`, the IC50 was more than 50000 nM.

Turning to `CCc1[nH]c(C(=O)c2cc(OC)c(OC)c(OC)c2)nc1-c1ccccc1`, the half-maximal inhibitory concentration (IC50) is 5080 nM.

Regarding `COc1cc(-c2c[nH]c(C(=O)c3ccc(Br)cc3)n2)cc(OC)c1OC`, the IC50 came out at 429 nM.

As for `Cc1ccc(C(=O)c2nc(-c3ccc(C)cc3)c[nH]2)cc1`, the IC50 came out at 6540 nM.

`COc1cc(C(=O)c2nc(-c3ccc(N(C)C)cc3)c[nH]2)cc(OC)c1OC`: the half-maximal inhibitory concentration (IC50) worked out at 263 nM.

Regarding `COc1cc(C(=O)c2nc(-c3ccc(Cl)cc3)c[nH]2)cc(OC)c1OC`, the IC50 was determined as 125 nM.

For the molecule `O=C(c1ccc(Cl)cc1)c1nc(-c2ccc(Cl)cc2)c[nH]1`, the IC50 is more than 50000 nM.

A further assay relates to PC-3. Put plainly: Cytotoxicity against human PC3 cells assessed as growth inhibition after 96 hrs by SRB assay. The note with it: PC-3, 96 h. The format is functional, cell-based. The method in brief: as §1
For the molecule `COc1cc(C(=O)c2nc(-c3ccccc3)cn2C(C)C)cc(OC)c1OC`, the IC50 turned out to be 53 nM.

Turning to `COc1cc(C(=O)c2nc(-c3cc(OC)c(OC)c(OC)c3)c[nH]2)cc(OC)c1OC`, the IC50 is more than 50000 nM.

Turning to `CCc1[nH]c(C(=O)c2cc(OC)c(OC)c(OC)c2)nc1-c1ccccc1`, the IC50 stood at 3650 nM.

Turning to `COc1cc(-c2c[nH]c(C(=O)c3ccc(Br)cc3)n2)cc(OC)c1OC`, the half-maximal inhibitory concentration (IC50) is 371 nM.

With `Cc1ccc(C(=O)c2nc(-c3ccc(C)cc3)c[nH]2)cc1`, the IC50 worked out at 5160 nM.

Regarding `COc1cc(C(=O)c2nc(-c3ccc(N(C)C)cc3)c[nH]2)cc(OC)c1OC`, the concentration for half-maximal inhibition (IC50) amounted to 118 nM.

As to `COc1cc(C(=O)c2nc(-c3ccc(Cl)cc3)c[nH]2)cc(OC)c1OC`, the IC50 amounted to 64 nM.

For `O=C(c1ccc(Cl)cc1)c1nc(-c2ccc(Cl)cc2)c[nH]1`, the IC50 is more than 50000 nM.

The next assay relates to A-375. Put plainly: Cytotoxicity against human A375 cells assessed as growth inhibition after 48 hrs by SRB assay. The format is functional, cell-based. The note with it: A-375, 48 h. The method, boiled down:
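Melanoma cells from ATCC, grown in DMEM with 10% FBS at 37°C under 5% CO2. Seeded at 1000–5000 cells/well according to growth rate and exposed to a range of compound concentrations for 48 h, in three to five replicates. Cells were fixed with 10% TCA, stained with 0.4% SRB and read at 540 nm.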
With `COc1cc(C(=O)c2nc(-c3ccccc3)cn2C(C)C)cc(OC)c1OC`, the IC50 was 38 nM.

As for `COc1cc(C(=O)c2nc(-c3cc(OC)c(OC)c(OC)c3)c[nH]2)cc(OC)c1OC`, the IC50 is more than 50000 nM.

On to `CCc1[nH]c(C(=O)c2cc(OC)c(OC)c(OC)c2)nc1-c1ccccc1`, for which the IC50 amounted to 2150 nM.

Turning to `COc1cc(-c2c[nH]c(C(=O)c3ccc(Br)cc3)n2)cc(OC)c1OC`, the 50% inhibitory concentration (IC50) is 136 nM.

With `Cc1ccc(C(=O)c2nc(-c3ccc(C)cc3)c[nH]2)cc1`, the half-inhibitory concentration (IC50) is 2540 nM.

On to `COc1cc(C(=O)c2nc(-c3ccc(N(C)C)cc3)c[nH]2)cc(OC)c1OC`, for which the IC50 was 141 nM.

In the case of `COc1cc(C(=O)c2nc(-c3ccc(Cl)cc3)c[nH]2)cc(OC)c1OC`, the IC50 was 51 nM.

Regarding `O=C(c1ccc(Cl)cc1)c1nc(-c2ccc(Cl)cc2)c[nH]1`, the 50% inhibitory concentration (IC50) worked out at 35700 nM.

Another assay has as its system LNCaP. In words: Cytotoxicity against human LNCAP cells assessed as growth inhibition after 96 hrs by SRB assay. The format is functional, cell-based.
Details: not given
The method in brief:
as §1
For the molecule `COc1cc(C(=O)c2nc(-c3ccccc3)cn2C(C)C)cc(OC)c1OC`, the IC50 is 62 nM.

Take `COc1cc(C(=O)c2nc(-c3cc(OC)c(OC)c(OC)c3)c[nH]2)cc(OC)c1OC`: the half-inhibitory concentration (IC50) was more than 50000 nM.

On to `CCc1[nH]c(C(=O)c2cc(OC)c(OC)c(OC)c2)nc1-c1ccccc1`, for which the IC50 was found to be 2030 nM.

For `COc1cc(-c2c[nH]c(C(=O)c3ccc(Br)cc3)n2)cc(OC)c1OC`, the IC50 turned out to be 131 nM.

Take `Cc1ccc(C(=O)c2nc(-c3ccc(C)cc3)c[nH]2)cc1`: the IC50 worked out at 3760 nM.

For the molecule `COc1cc(C(=O)c2nc(-c3ccc(N(C)C)cc3)c[nH]2)cc(OC)c1OC`, the IC50 stood at 96 nM.

Regarding `COc1cc(C(=O)c2nc(-c3ccc(Cl)cc3)c[nH]2)cc(OC)c1OC`, the half-maximal inhibitory concentration (IC50) was determined as 22 nM.

With `O=C(c1ccc(Cl)cc1)c1nc(-c2ccc(Cl)cc2)c[nH]1`, the 50% inhibitory concentration (IC50) was more than 50000 nM.

Test system in the next assay: not listed separately
Put plainly: Cytotoxicity against human MDA-MB-435/LCC6MDR1 cells assessed as growth inhibition after 48 hrs by SRB assay. The format is functional, cell-based, MDA-MB-435/LCC6 MDR1. The note with it: Homo sapiens, MDA-MB-435/LCC6 MDR1, 48 h.
In the case of `COc1cc(C(=O)c2nc(-c3ccccc3)cn2C(C)C)cc(OC)c1OC`, the concentration for half-maximal inhibition (IC50) is 44 nM.

With `COc1cc(C(=O)c2nc(-c3cc(OC)c(OC)c(OC)c3)c[nH]2)cc(OC)c1OC`, the IC50 was more than 50000 nM.

As to `CCc1[nH]c(C(=O)c2cc(OC)c(OC)c(OC)c2)nc1-c1ccccc1`, the 50% inhibitory concentration (IC50) was 5110 nM.

As to `COc1cc(-c2c[nH]c(C(=O)c3ccc(Br)cc3)n2)cc(OC)c1OC`, the concentration for half-maximal inhibition (IC50) stood at 161 nM.

On to `Cc1ccc(C(=O)c2nc(-c3ccc(C)cc3)c[nH]2)cc1`, for which the 50% inhibitory concentration (IC50) came out at 3270 nM.

`COc1cc(C(=O)c2nc(-c3ccc(N(C)C)cc3)c[nH]2)cc(OC)c1OC`: the IC50 turned out to be 162 nM.

For the molecule `COc1cc(C(=O)c2nc(-c3ccc(Cl)cc3)c[nH]2)cc(OC)c1OC`, the 50% inhibitory concentration (IC50) turned out to be 75 nM.

As for `O=C(c1ccc(Cl)cc1)c1nc(-c2ccc(Cl)cc2)c[nH]1`, the concentration for half-maximal inhibition (IC50) was more than 50000 nM.
